The term IC50 denotes the concentration at which inhibition is half-maximal. A high value points to lower potency. In general, inhibition refers to the share of the control response that was lost under treatment. Low values mean little suppression, high ones strong suppression.

The record followed here is ChEMBL document CHEMBL2417547 (J Med Chem, 2013).

In series [1] the target is T1, Cytochrome P450 11B2, mitochondrial (Homo sapiens, UniProt P19099).
T1 sequence (P19099 whole entry): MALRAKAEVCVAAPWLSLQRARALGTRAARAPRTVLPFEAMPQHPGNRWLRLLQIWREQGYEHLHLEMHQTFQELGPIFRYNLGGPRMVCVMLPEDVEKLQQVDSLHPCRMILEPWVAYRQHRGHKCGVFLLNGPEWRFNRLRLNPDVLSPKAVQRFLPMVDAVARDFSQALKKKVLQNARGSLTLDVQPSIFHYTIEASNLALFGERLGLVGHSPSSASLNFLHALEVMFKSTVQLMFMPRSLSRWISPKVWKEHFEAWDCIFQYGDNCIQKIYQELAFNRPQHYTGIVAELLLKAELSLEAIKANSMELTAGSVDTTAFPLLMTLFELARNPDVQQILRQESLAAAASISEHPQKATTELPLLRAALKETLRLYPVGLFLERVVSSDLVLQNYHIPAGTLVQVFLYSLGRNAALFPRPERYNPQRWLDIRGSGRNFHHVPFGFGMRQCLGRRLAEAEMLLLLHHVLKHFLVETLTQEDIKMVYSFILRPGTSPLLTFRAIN
The series can be described thus: Inhibition of human CYP11B2 expressed in hamster V79MZh cells using [1,2-3H]-11-deoxycorticosterone as substrate. The format is cell-based. The method, boiled down:
(§1)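 V79MZh hamster fibroblasts expressing human CYP11B1 or CYP11B2 were incubated with [1,2-3H]-11-deoxycorticosterone (100 nM) plus inhibitor at a range of concentrations. The selectivity factor is IC50(CYP11B2)/IC50(CYP11B1).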

Another series concerns the target T2, CYP19 (aromatase) (Homo sapiens, UniProt P11511).
T2 sequence (P11511 whole entry): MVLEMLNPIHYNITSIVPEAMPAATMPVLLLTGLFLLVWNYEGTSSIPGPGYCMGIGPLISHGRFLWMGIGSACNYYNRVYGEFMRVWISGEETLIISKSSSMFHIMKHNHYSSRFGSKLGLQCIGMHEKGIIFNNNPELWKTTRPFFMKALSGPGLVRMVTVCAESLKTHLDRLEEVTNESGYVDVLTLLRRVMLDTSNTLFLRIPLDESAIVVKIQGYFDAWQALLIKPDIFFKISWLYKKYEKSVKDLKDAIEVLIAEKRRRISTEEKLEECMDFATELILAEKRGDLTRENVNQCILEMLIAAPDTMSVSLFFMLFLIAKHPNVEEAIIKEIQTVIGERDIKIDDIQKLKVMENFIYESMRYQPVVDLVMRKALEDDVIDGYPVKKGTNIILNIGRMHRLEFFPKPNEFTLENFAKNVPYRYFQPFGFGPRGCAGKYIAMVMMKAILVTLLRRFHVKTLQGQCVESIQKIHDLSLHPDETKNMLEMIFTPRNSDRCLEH
The series can be described thus: Inhibition of microsomal CYP19 in human placenta using [1beta-3H]-androstenedione as substrate at 2 uM by 3H2O method relative to control. The following applies: placental microsomes, probe [1beta-3H]-androstenedione. The procedure, abridged: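 Human placental microsomes as the CYP19 source, with [1β-3H]androstenedione at 500 nM. Activity read by 3H2O release. Compound at 2 μM. Percent inhibition is the mean of at least three experiments (deviations <25%); values ≤5% are not significant.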

For series [2], the target named is T3, Cytochrome P450 11B1, mitochondrial (Homo sapiens, UniProt P15538).
T3 sequence (P15538 whole entry): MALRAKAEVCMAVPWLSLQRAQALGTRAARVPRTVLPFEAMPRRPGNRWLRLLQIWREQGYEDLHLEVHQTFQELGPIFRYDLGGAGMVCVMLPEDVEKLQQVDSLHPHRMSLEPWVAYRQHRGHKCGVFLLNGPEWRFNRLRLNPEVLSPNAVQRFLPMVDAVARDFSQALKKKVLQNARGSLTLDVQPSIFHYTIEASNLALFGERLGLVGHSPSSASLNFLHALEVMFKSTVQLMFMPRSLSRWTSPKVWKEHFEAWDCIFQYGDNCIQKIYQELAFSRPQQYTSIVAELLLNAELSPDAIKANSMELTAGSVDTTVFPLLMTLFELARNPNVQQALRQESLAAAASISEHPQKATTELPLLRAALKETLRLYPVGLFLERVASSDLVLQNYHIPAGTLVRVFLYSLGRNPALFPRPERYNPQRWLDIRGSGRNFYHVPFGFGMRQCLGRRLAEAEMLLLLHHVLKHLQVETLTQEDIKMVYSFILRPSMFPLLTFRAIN
The series can be described thus: Inhibition of human CYP11B1 expressed in hamster V79MZh cells using [1,2-3H]-11-deoxycorticosterone as substrate. The class given is cell-based. The method, boiled down:
as §1

Consider `Cc1cncc(Cc2ccc(-c3ccccc3)nc2)c1`, for which the IC50 in series [1] was determined as 33 nM; in series [2], 2 nM. In addition, at CYP19 (aromatase), the inhibition at 2 µM worked out at 1%.
